Here are results for three compounds from ChEMBL document CHEMBL3784923, “Azathioprine pharmacokinetics after intravenous, oral, delayed release oral and rectal foam administration” (Gut, 1996).

The nature of data set [1]: Stability in whole blood (unknown origin) using compound stored in ice water slurry. It counts as ADME, tissue-based. The settings on record: unidentified.
The species named for a further data set is Homo sapiens. Put plainly: Toxicity in inflammatory bowel disease patient assessed as induction of leucopenia. It counts as organism-based. The settings on record: in vivo.
The nature of data set [2]: Tmax in uraemic patient (8 patients) at 100 mg, po. The settings on record: human, in vivo.
The nature of data set [3]: Volume of distribution at steady state in uraemic patient (15 patients) at 100 mg, iv. The settings on record: human, in vivo.
Data set [4] is described as follows: Clearance in uraemic patient (15 patients) at 100 mg, iv. The note with it: human, in vivo.
Data set [5] in a line: Stability in plasma (unknown origin) using compound stored in frozen condition. The note with it: unidentified. In kind it is ADME, cell-free.
The nature of data set [6]: Oral bioavailability in uraemic patient (8 patients) at 100 mg. The note with it: human, in vivo.
A short description of data set [7]: Cmax in uraemic patient (8 patients) at 100 mg, po. The settings on record: human, in vivo.
Data set [8] can be described thus: Stability in plasma (unknown origin) at room temperature. The settings on record: unidentified. In kind it is ADME, cell-free. A digest of the protocol:
(§1)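 6MP in plasma was held at room temperature, both unextracted and after extraction, and measured by HPLC.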

A short description of data set [9]: Stability of the compound in extracted form in plasma (unknown origin) at room temperature. It counts as ADME, cell-free. The note with it: unidentified. A digest of the protocol: as §1
Data set [10] in a line: Drug excretion in feces of human treated with Eudragit coated tablets. In kind it is ADME, tissue-based. The note with it: faeces, po, read-out: Drug excretion.

SMILES strings stand for the structures.

For `Cn1cnc([N+](=O)[O-])c1Sc1ncnc2nc[nH]c12` [AZATHIOPRINE], the figures for the Stability entry in data set [1] and in data set [5] were “<= 5 hr” and “<= 1 yr”, respectively. In addition, in the data set filed under Homo sapiens, the Activity came to 2%. Besides, the Tmax – broadly, the time at which the peak concentration occurs – in data set [2] amounted to 1.5 h. In addition, the Vd (commonly a proportionality between amount in the body and measured concentration, not a real space) in data set [3] turned out to be 9.3 L/kg. Moreover, the clearance (commonly a measure of how efficiently the substance is removed, as volume per time) in data set [4] is 6.2 L/h/kg. Besides, the bioavailability (commonly dose-corrected exposure relative to a reference, in per cent) in [6] stood at 41%. In [7], the peak concentration (Cmax) (as a rule, the highest concentration seen after dosing) amounted to 0.022 µg/mL.

`Sc1ncnc2nc[nH]c12` [MERCAPTOPURINE ANHYDROUS]: the Stability result in [1] was “<= 5 hr”; in data set [8] it was 4 h; in data set [9], “<= 30 hr”; in data set [5], “<= 1 yr”. Further, the Activity in the data set listed under Homo sapiens was determined as 2%.

Take `Nc1ccc(O)c(C(=O)O)c1` [MESALAMINE]: the dose excreted in data set [10] is 25%.
